ChEMBL document CHEMBL4414577, “Discovery of Pyrrolo[2,3-b]pyridine (1,7-Dideazapurine) Nucleoside Analogues as Anti-Trypanosoma cruzi Agents” (J Med Chem, 2019)

How the values were obtained:
Trypanosoma cruzi = assay: In vivo antitrypanosomal activity against Trypanosoma cruzi Y trypomastigotes infected in Swiss mouse assessed as reduction in parasitemia at 25 mg/kg, po administered twice daily via gavage for 5 days starting from 5 days post-infection and measured up to 30 days post-infection by light microscopic method relative to control; format: functional; parameters: scale not given: the % may be the effect or the level left
How it was run: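 Male Swiss Webster mice (18-20 g, six per group) were infected i.p. with 10⁴ Y-strain bloodstream trypomastigotes. Treatment began at 5 dpi, only in mice with detectable parasitemia. Dosing was 25 mg/kg b.i.d. by oral gavage for 5 days, using a 2.0 mg/mL formulation in 10% EtOH, 0.1 M citrate pH 3.02. Parasites in 5 μL tail-vein blood were counted microscopically up to 30 dpi, against vehicle-treated infected mice.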

[1] = Drug metabolism in mouse liver microsomes assessed as CYP450-mediated metabolism by measuring parent compound remaining at 5 uM incubated for 60 mins in presence of NADPH by UPLC-MS analysis; format: ADME; conditions: read-out: Stability
[2] = Drug metabolism in dog liver microsomes assessed as UGT-mediated metabolism by measuring compound remaining at 5 uM incubated for 15 mins in presence of UDPGA by UPLC-MS analysis; format: ADME, Canis lupus familiaris; conditions: read-out: Stability
How it was run: (§1)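 Compound incubated with male mouse, rat, dog or pooled human S9 fractions, with NADPH (phase I) or […], sampled at 0, 15, 30 and 60 min. Read-out is percent parent remaining. Two independent experiments of two biological replicates; diclofenac and fluconazole used as assay controls.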

[3] = Drug metabolism in mouse liver microsomes assessed as UGT-mediated metabolism by measuring compound remaining at 5 uM incubated for 15 mins in presence of UDPGA by UPLC-MS analysis; format: ADME; conditions: read-out: Stability; how it was run: as §1
[4] = Drug metabolism in rat liver microsomes assessed as CYP450-mediated metabolism by measuring parent compound remaining at 5 uM incubated for 30 mins in presence of NADPH by UPLC-MS analysis; format: ADME; conditions: read-out: Stability; how it was run: as §1
[5] = molecular target: UDP-glucuronosyltransferases (UGTs) (Homo sapiens, UniProt O60656+O75310+O75795+P06133+P0DTE4+P0DTE5+P16662+P19224+P22309+P22310+P35503+P35504+P36537+P54855+Q6UWM9+Q9BY64+Q9HAW7+Q9HAW8+Q9HAW9); assay: Drug metabolism in human liver S9 fraction assessed as UGT-mediated metabolism by measuring compound remaining at 5 uM incubated for 60 mins in presence of UDPGA by UPLC-MS analysis; format: ADME, subcellular; conditions: read-out: Stability; how it was run: as §1
[6] = Toxicity in Swiss Webster mouse infected with Trypanosoma cruzi Y trypomastigotes assessed as appearance of clinical symptoms at 25 mg/kg, po administered twice daily via gavage for 5 days starting from 5 days post-infection and measured daily up to 40 days post-infection; format: organism-based; conditions: in vivo
How it was run: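 Male Swiss Webster mice were infected i.p. with 10⁴ Y-strain trypomastigotes and treated by oral gavage for 5 days from 5 dpi. Regimens were 25 mg/kg b.i.d. (10% EtOH/citrate vehicle) or benznidazole 100 mg/kg s.i.d. Body weight and visual clinical signs were monitored, with daily mortality checks up to 40 dpi. There were six mice per group.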

Cytochrome P450 = Cytochrome P450 (Homo sapiens, UniProt P04798+P05177+P05181+P08684+P10632+P10635+P11509+P11712+P13584+P20813+P20815+P20853+P24462+P24903+P33260+P33261+P51589+P78329+P98187+Q02928+Q08477+Q16678+Q16696+Q5TCH4+Q6VVX0+Q7Z449+Q8TAV3+Q96SQ9+Q9HB55); assay: Drug metabolism in human liver S9 fraction assessed as CYP450-mediated metabolism by measuring parent compound remaining at 5 uM incubated for 30 mins in presence of NADPH by UPLC-MS analysis; format: ADME, subcellular; conditions: read-out: Stability; how it was run: as §1
[7] = Drug metabolism in dog liver microsomes assessed as UGT-mediated metabolism by measuring compound remaining at 5 uM incubated for 60 mins in presence of UDPGA by UPLC-MS analysis; format: ADME, Canis lupus familiaris; conditions: read-out: Stability; how it was run: as §1
[8] = Drug metabolism in rat liver microsomes assessed as UGT-mediated metabolism by measuring compound remaining at 5 uM incubated for 60 mins in presence of UDPGA by UPLC-MS analysis; format: ADME; conditions: read-out: Stability; how it was run: as §1

- remaining at 1 h, 5 µM [1]: 94%
- remaining at 0.25 h, 5 µM [2]: 94%
- remaining at 0.25 h, 5 µM [3]: 102%
- remaining at 0.5 h, 5 µM [4]: 87%
- remaining at 1 h, 5 µM [5]: 100%
- remaining at 0.5 h, 5 µM (Cytochrome P450): 96%
- remaining at 1 h, 5 µM [7]: 84%
- remaining at 1 h, 5 µM [8]: 94%
SMILES: Nc1ccnc2c1c(I)cn2[C@@H]1O[C@H](CO)[C@@H](O)[C@H]1O
- Activity (Trypanosoma cruzi): 100%
- Activity [6]: Non-Toxic
